From PubChem BioAssay
Most compounds without a hit are left out; they make up all but 2.8% or so of the library.
ASAP1 inh: inhibitors of human ASAP1 ArfGAP activity, primary screen, biochemical, fluorescence polarization; ASAP1-stimulated ARF1 GTP hydrolysis, GDP FP detection; inhibition, % at 16.5 µM; 0.19% of 360,000 active; AID 624377, 2012; in the data active means inhibition above about 25%;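 further: 0% = vehicle with enzyme and substrate and 100% = no enzyme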
Target sequence (Q9ULH1 325-724 limits assumed): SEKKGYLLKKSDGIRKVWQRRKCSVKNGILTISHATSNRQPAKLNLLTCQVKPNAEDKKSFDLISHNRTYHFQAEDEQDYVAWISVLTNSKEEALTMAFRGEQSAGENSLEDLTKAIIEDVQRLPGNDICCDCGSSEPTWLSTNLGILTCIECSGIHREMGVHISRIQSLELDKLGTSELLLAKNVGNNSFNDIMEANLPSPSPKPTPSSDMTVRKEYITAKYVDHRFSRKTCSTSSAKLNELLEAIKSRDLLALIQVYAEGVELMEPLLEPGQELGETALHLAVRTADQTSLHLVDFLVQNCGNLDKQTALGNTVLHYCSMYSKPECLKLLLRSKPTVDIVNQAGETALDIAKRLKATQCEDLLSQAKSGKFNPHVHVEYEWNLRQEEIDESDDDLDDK
PAFAH1B3 inh: PAFAH1B3 enzyme inhibitors, primary screen, biochemical, fluorescence polarization, human; Platelet-activating factor acetylhydrolase IB subunit alpha1 (Homo sapiens), Q15102; recombinant PAFAH1B3, FP-rhodamine probe; inhibition, % at 3.39 µM; 0.28% of 340,000 active; AID 492972, 2010;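 active means inhibition above the screen-wide average of all tested compounds plus 3 SD, cut at about 25% in these data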;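 further: 0% = enzyme with DMSO only and 100% = wells lacking PAFAH1B3 protein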
PAFAH1B2 FP inh: PAFAH1B2 enzyme inhibitors, primary screen, biochemical, fluorescence polarization, human; recombinant PAFAH1B2, FP-rhodamine activity probe; inhibition, % at 3.39 µM; 1.2% of 340,000 active;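 active means inhibition above the mean of all tested compounds plus 3 SD, cut at about 24% in these data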;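 further: 0% = enzyme with DMSO and 100% = wells lacking PAFAH1B2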
Target sequence (P68402 whole entry, looked up): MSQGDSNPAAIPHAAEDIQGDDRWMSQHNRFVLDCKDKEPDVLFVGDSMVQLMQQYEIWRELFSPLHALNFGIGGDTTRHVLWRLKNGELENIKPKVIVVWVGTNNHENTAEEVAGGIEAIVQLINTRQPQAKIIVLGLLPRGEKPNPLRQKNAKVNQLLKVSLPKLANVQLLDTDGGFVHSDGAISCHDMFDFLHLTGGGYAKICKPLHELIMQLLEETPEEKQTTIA
ARFGAP1 inh: inhibitors of rat ARFGAP1 GAP activity, primary screen, biochemical, fluorescence polarization, GDP tracer; ADP-ribosylation factor GTPase-activating protein 1 (Rattus norvegicus), Q62848; Arfgap1-stimulated ARF1 GTP hydrolysis, GDP FP detection; inhibition, % at 16.5 µM; 0.26% of 360,000 active;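 active means inhibition above a per-plate limit, mean inhibition of low control wells plus 3 SD, cut at about 25% in these data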;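 further: 0% = DMSO wells with enzyme and 100% = wells lacking Arfgap1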
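Assay system: purified rat His6-Arfgap1 residues 1-136 (GAP domain); Reagent: human Δ17 ARF1 bound to GTP; Dosing: 16.5 µM single point, 1.26% DMSO; Times: GTP hydrolysis reaction 2 h at 25 °C; Signal: FP, GDP Alexa 633 tracer displaced from anti-GDP antibody, 620/688 nm; Measure: % inhibition from polarization.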
PAFAH2 FP inh: PAFAH2 enzyme inhibitors, primary screen, biochemical, fluorescence polarization, human; recombinant PAFAH2, FP-rhodamine activity probe; inhibition, % at 3.39 µM; 0.99% of 340,000 active; AID 492956, 2010;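 active means inhibition above the mean over all tested compounds plus 3 SD, cut at about 30% in these data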;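 further: inhibitors block probe labeling of enzyme so polarization drops; 0% = enzyme with DMSO and 100% = wells lacking PAFAH2 protein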
pPAFAH FP inh: pPAFAH enzyme inhibitors, primary screen, biochemical, fluorescence polarization, human; 1.5% of 330,000 active; Platelet-activating factor acetylhydrolase (Homo sapiens), Q13093; AID 463082, 2010; inhibition, % at 3.39 µM; recombinant pPAFAH, FP-rhodamine probe fluorescence polarization;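 active means inhibition above the mean inhibition across the screen plus 3 SD, cut at about 25% in these data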;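 further: inhibitors block binding of the rhodamine activity-based probe so polarization drops; 0% = enzyme with DMSO and 100% = wells lacking pPAFAH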
pPAFAH FP conf: pPAFAH (PLA2G7) enzyme inhibitors, confirmation, biochemical, fluorescence polarization, human; shares compounds with pPAFAH FP inh; recombinant pPAFAH, FP-Rh probe fluorescence polarization; inhibition, % at 3.39 µM; 72% of 2,300 active;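 active means mean inhibition of the triplicate above the hit cutoff set for the earlier primary screen, cut at about 25% in these data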;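 further: 0% = enzyme with DMSO and 100% = wells lacking pPAFAH enzyme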
* hit, by the source's call; . = not tested or not shown.

SMILES	ASAP1 inh	PAFAH1B3 inh	PAFAH1B2 FP inh	ARFGAP1 inh	PAFAH2 FP inh	pPAFAH FP inh	pPAFAH FP conf
CCn1c2ccccc2c2cc(NC(=O)COC(=O)c3ccc(NC(=O)CC#N)cc3)ccc21	3	-3	5	9	-12	35*	18
Cc1ccccc1Oc1ccc(-c2nc(N)nc(N)n2)cc1	-1	-1	1	3	3	39*	22
Nc1cc(=O)[nH]c(SCC(=O)Nc2cc(S(=O)(=O)N3CCCCC3)ccc2Cl)n1	0	9	1	6	-4	2	.
O=C(N/N=C/c1c[nH]c2ccccc12)c1ccccc1	-7	3	6	1	1	7	.
CCC(C)(C)NC(=O)CN(C(=O)C(=O)Nc1ccc2c(c1)OCCO2)C1CC1	0	-2	2	-5	-8	5	.
CCOc1ccc(S(=O)(=O)Nc2cc(SCC(=O)O)c(O)c3ccccc23)cc1	-6	23	16	0	21	.	.
O=c1cc(-c2ccc(O)c(-c3c(O)cc(O)c4c(=O)cc(-c5ccc(O)cc5)oc34)c2)oc2cc(O)cc(O)c12	1	54*	36*	21	38*	62*	71*
O=c1cc2oc3cc(O)c(O)cc3c(-c3ccccc3[N+](=O)[O-])c-2cc1O	5	13	17	-4	57*	88*	83*
Cc1ccc([N+](=O)[O-])cc1-c1[nH]c(-c2ccc(O)c(O)c2)nc1-c1ccccc1	-10	19	3	17	-2	65*	83*
CN(C)CCNC(=O)c1cccc(-c2cnc3c(NC=O)cc(-c4ccccc4F)cn23)c1	0	.	.	18	.	.	.
Cc1c(NS(=O)(=O)c2cc(C(=O)NCCN(C)C)ccc2Cl)c(=O)n(-c2ccccc2)n1C	5	5	2	-4	2	51*	-7
CN1CCN(c2ccc(S(=O)(=O)N3CCCCC3)cc2NC(=O)CSC(C)(C)C)CC1	1	.	.	-6	.	.	.
Cc1cccc(Cc2cnc(N3C(=N)SC(C)C3=O)s2)c1 (centres undefined)	-7	6	8	-7	2	43*	33*
O=c1cc(-c2ccc(O)cc2)oc2c(-c3c(O)cc(O)c4c(=O)cc(-c5ccc(O)cc5)oc34)c(O)cc(O)c12	21	56*	40*	7	57*	63*	68*
CN1C(=O)[C@@](O)(c2cn(C)c3ccccc23)c2cc(F)ccc21	3	.	.	2	.	.	.
O=C(Nc1ccc([N+](=O)[O-])cc1)c1cccc(S(=O)(=O)Nc2ccccn2)c1	14	5	3	2	-3	4	.
COc1ccc(NC(=O)CSc2nc3nc(C)cc(C)c3c(=O)[nH]2)cc1	1	1	4	1	-1	69*	2
O=C(COC(=O)C1(c2ccccc2F)CCCC1)N1CCc2ccccc21	8	7	4	5	-2	4	.
COc1cc(C)nc(N2CCC(C(=O)NCC3CCCO3)CC2)n1 (centres undefined)	6	3	3	-7	1	-1	.
CCn1c(SCc2nc3sc(C(=O)O)c(C)c3c(=O)[nH]2)nc2ccccc21	5	43*	12	2	16	48*	47*
O=C(O)CCc1ccc(-c2cccs2)n1Cc1ccco1	-1	6	8	-10	3	19	.
CNC(=O)c1ccccc1Nc1ccc(SC(F)F)cc1	0	2	0	-6	2	6	.
O=C(O)c1ccc(N(Cc2ccccc2)S(=O)(=O)c2ccccc2)cc1	-6	11	4	12	6	5	.
Cc1cccc(NS(=O)(=O)c2ccc3[nH]c(=O)oc3c2)c1C	8	12	-3	4	3	68*	70*
C=CCNC(=S)N/N=C/c1ccc(-c2cc(Cl)ccc2Cl)o1	-3	9	4	-1	0	-1	.
SMILES	ASAP1 inh	PAFAH1B3 inh	PAFAH1B2 FP inh	ARFGAP1 inh	PAFAH2 FP inh	pPAFAH FP inh	pPAFAH FP conf
OCCN1CCN(CCCN2c3ccccc3Sc3ccc(C(F)(F)F)cc32)CC1	-9	13	6	-3	-3	40*	38*
CC(C)CN(C(=O)COC(=O)C12CC3CC(CC(Cl)(C3)C1)C2)c1c(N)n(Cc2ccccc2)c(=O)[nH]c1=O	12	4	12	13	-4	6	.
O=C(NCCc1ccccc1)C1C(=O)Nc2ccccc2C(=O)N1C1CCCCC1 (centres undefined)	-4	.	.	10	.	.	.
CC1CC1C(=O)OCC(=O)Nc1ccc(N=Nc2ccccc2)cc1 (centres undefined)	4	4	3	5	85*	69*	65*
O=S1(=O)[C@H]2C[C@@H]3C=C[C@@]2(CN1Cc1cccc(F)c1)O3	3	-2	-2	7	-7	-1	.
Cc1ccc(-n2c(=O)cc(N3CC(C)CC(C)C3)[nH]c2=O)cc1 (centres undefined)	-5	1	-3	-8	-9	-1	.
CC(C)(C)S(=O)(=O)/C(C#N)=N/Nc1ccc(Cl)cc1	-10	10	6	-12	2	35*	37*
CCCCCC(O)(c1ccc(OC)cc1)C(CN1CCOCC1)c1ccccc1 (centres undefined)	0	6	9	4	-5	4	.
Cc1cccc(N2CCN(C(=O)c3ccc4nc(N5CCCCC5)sc4c3)CC2)c1C	-17	-3	0	1	-2	40*	9
CCOC(=O)c1cc(-c2ccc(OC)cc2)n(CCC(=O)NC2CCN(Cc3ccccc3)CC2)c1C	0	4	-1	-4	-7	16	.
CCOC(=O)C1CCN(Cc2ccc(OCc3ccccc3)c(OC)c2)CC1	.	9	1	.	1	72*	-1
O=c1nc2s/c(=C\c3ccco3)c(=O)n2nc1Cc1ccc(F)cc1	-5	8	0	-2	4	40*	19
N#C/C(=N\Nc1cccc([N+](=O)[O-])c1)C(=O)c1ccc(Br)cc1	13	24	14	4	35*	60*	61*
COc1cccc(=O)c2c(C)n(CC(=O)c3ccccc3)c(C)c12	-1	7	2	0	8	38*	16
CCn1c(SCC(=O)c2ccc(O)c(O)c2)nnc1-c1ccc(C)cc1	-13	14	3	5	45*	43*	72*
